From PubChem BioAssay
Shown are actives, neighbours in structure and some others; about 1.3% of the full set was active somewhere.
NR2E3 ag-1: activates human photoreceptor nuclear receptor NR2E3 | Q9Y5X4 | GST-NR2E3/biotin-RetCOR TR-FRET, 1536-well | inhibition of corepressor binding, % at 4.78 µM | 320,000 compounds, 0.12% hits;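 active means percent inhibition above the cutoff of mean plus 3 SD of all tested compounds, set per screening campaign, cut at about 20% in these data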;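 further: 0% = DMSO wells and 100% = biotin wells as full block of FRET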
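Material: NR2E3–RetCOR corepressor complex | Quantity: 1.35 nM GST-tagged NR2E3 final | Schedule: 5 h at 4 °C | Replication: Singlicate compound wells | Reagent: RetCOR corepressor, biotinylated, 7 nM | Controls: Biotin wells as high control, 0.6% DMSO wells as low control | Signal: TR-FRET, Eu(K)-anti-GST donor, streptavidin-D2 acceptor, ex 340, em 617/671 nm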
EP2 antag: EP2 receptor (human) inhibition | inhibition, % at 25 µM | 260,000 compounds, 0.52% hits | C6 glioma cells expressing human EP2, cAMP TR-FRET; cells stimulated with saturating PGE2 | P43116;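 active means percent inhibition above 40 after rounding to a whole number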;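 further: rat C6 glioma host cells with rolipram phosphodiesterase inhibitor present; the protocol text gives 20 µM as final concentration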
GASC-1 inh: human JMJD2C demethylase inhibition; Q9H3R0; GST-JMJD2C(1-420) H3K9me3 demethylation, DELFIA europium; inhibition, % at 2.35 µM; 330,000 compounds, 0.069% hits; AID 2099;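 active means more than half of a compound's replicate wells show inhibition beyond 50%, single wells judged on their own value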;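 further: signal counts dimethyl H3K9 product captured on neutravidin plate; 0% = median of DMSO wells and 100% = 0.3 times that DMSO median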
EP2 mod: modulates human prostaglandin E2 receptor EP2 signaling. induction, % at 25 µM. EP2-expressing cells, cAMP HTRF FRET, PGE2 co-stimulation. 260,000 compounds, 0.83% hits. P43116;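 active means compounds whose cAMP rise, as percent of the full-agonist control response, exceeds 60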;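 further: rat C6 glioma line stably carrying human EP2 under a CMV promoter; the protocol text gives 20 µM as final concentration; 100% = response of wells given 1 µM PGE2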
NR2E3 ag-2: agonists of human NR2E3 nuclear receptor; Q9Y5X4; CHO-S Gal4-NCOR/VP16-NR2E3 two-hybrid, luciferase; inhibition of corepressor binding, % at 3.98 µM; 360,000 compounds, 0.35% hits; AID 602229;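 active means inhibition above the mean of all tested compounds plus 3 SD, cut at about 70% in these data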;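 further: 0% = DMSO with NR2E3 transfected cells and 100% = cells lacking NR2E3 construct; higher means lower luciferase signal from less NR2E3 corepressor binding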
Furin inhibitor: human furin inhibition; inhibition, % at 20 µM or 30 µM; AID 463115; purified furin, fluorogenic substrate cleavage; 220,000 compounds, 0.061% hits; in the data active means inhibition above about 25%
Target sequence (P09958 108-714 limits assumed): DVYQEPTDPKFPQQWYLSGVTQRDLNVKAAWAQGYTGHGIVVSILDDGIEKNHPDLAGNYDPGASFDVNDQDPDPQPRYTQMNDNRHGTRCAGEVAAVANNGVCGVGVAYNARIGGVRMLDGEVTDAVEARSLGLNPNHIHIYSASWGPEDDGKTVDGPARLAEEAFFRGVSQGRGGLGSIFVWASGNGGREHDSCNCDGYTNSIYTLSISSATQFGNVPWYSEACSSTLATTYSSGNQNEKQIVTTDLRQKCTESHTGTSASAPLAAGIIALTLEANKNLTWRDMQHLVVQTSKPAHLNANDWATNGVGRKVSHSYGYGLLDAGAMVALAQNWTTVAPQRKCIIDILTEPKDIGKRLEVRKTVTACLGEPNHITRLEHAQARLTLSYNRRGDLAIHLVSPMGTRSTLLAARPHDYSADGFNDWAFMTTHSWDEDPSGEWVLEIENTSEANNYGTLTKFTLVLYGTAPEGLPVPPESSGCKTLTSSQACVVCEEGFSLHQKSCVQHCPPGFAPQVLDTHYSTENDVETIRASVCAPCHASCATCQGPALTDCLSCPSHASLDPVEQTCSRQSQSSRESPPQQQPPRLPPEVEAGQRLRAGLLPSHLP
An asterisk follows results filed as active; / = no result shown; ! = not confirmed by another sample.

SMILES	NR2E3 ag-1	EP2 antag	GASC-1 inh	EP2 mod	NR2E3 ag-2	Furin inhibitor
Cn1c(=O)c2[nH]c(CCCc3nc4ccccc4[nH]3)nc2n(C)c1=O	/	/	/	/	16	/
COCCN1C(=O)C(=O)/C(=C(\O)c2cc(C)ccc2C)C1c1cccs1 (stereo unspecified)	/	15	/	28	/	/
CCOC(=O)c1sc(NC(=O)c2cccnc2)c(C#N)c1C	3	15	0	-14	1	-15
CCCCOC(=O)CNc1n[nH]c(=S)[nH]c1=O	0	114*	-10	-32	-10	-13
O=C(COC(=O)c1ccc(F)cc1)Nc1cc(S(=O)(=O)N2CCOCC2)ccc1N1CCCC1	4	5	-9	11	-22	-14
COC(=O)C1=NN(c2ccc(C)cc2)C2(S1)SC(C(C)=O)=C(C)N2c1ccccc1 (stereo unspecified)	-1	7	6	63*	-7	-1
COc1ccc(-n2c(C)c(C(=O)O)c3cc(OC)c4ccccc4c32)cc1	0	7	-7	70*	5	-21
O=C(O)c1ccccc1-c1ccccc1C(=O)Nc1ccc2c(c1)[nH]c(=O)c1ccccc12	1	46*!	6	7	-31	-10
O=C(OCCN1C(=O)c2cccc3c(N4CCOCC4)ccc(c23)C1=O)c1ccc(Cl)cc1Cl	-1	11	2	4	-18	0
COc1ccc2c(Cc3c4ccccc4cc4ccccc34)cncc2c1O	/	40*	/	28	/	/
COCCCn1c(=S)[nH]c2sc3c(c2c1=O)CCCS3	9	45*	3	-2	-32	-25
O=C(c1cccs1)N1CCc2c(nc(N3CCCC3)[nH]c2=O)C1	/	/	/	5	/	/
COc1cccc2cc(C(=O)N3CC(C)OC(C)C3)c(=O)oc12 (stereo unspecified)	4	/	0	/	1	/
C/C(=N\NC(=O)CSc1nc2nc(C)cc(C)n2n1)c1ccccc1	1	128*	3	7	-22	-13
Oc1ccc(-c2n[nH]c(=S)n2Cc2ccccc2)cc1	3	10	2	27	-23	-6
COc1cc(C2SCCCCCCCCCCSC(c3ccc(O)c(OC)c3)SCCCCCCCCCCS2)ccc1O (stereo unspecified)	/	41*	/	14	/	/
COc1ccccc1-c1nnc2sc(-c3ccc(N(C)C)cc3)nn12	2	4	3	51	32	-21
COC(=O)Cn1nnc(-c2ccc(C)cc2)n1	/	15	/	-18	/	/
CC(C)(C)C(=O)N1CCN(c2ccc(NC(=O)c3ccc([N+](=O)[O-])o3)cc2)CC1	7	/	3	/	1	/
COc1ccc(C(c2nnnn2Cc2ccco2)N2CCN(c3ccc(F)cc3)CC2)cc1OC (stereo unspecified)	/	8	/	-16	/	/
CCC(C)(C)c1ccc(Oc2cccc(C(=O)O)c2)cc1	-2	9	2	-1	-90	-8
Fc1ccc(-n2cc(-c3ccccc3)c3c(N4CCOCC4)ncnc32)cc1	4	11	3	62*	26	-30
CC(NC(=O)Cc1ccccc1F)c1nc(-c2ccncc2)n[nH]1 (stereo unspecified)	/	7	/	12	/	/
O=C(O)c1c2c(c(O)c3c1CN(C1CCCCC1)CO3)OCN(C1CCCCC1)C2	/	61*	/	-4	/	/
COc1ccc(C(C)=O)cc1CSc1nc2ccccc2c(=O)n1-c1ccccc1	-3	7	/	64*	-3	-19
SMILES	NR2E3 ag-1	EP2 antag	GASC-1 inh	EP2 mod	NR2E3 ag-2	Furin inhibitor
O=C(O)CCSCC(=O)Nc1c(C(=O)C2CC2)oc2ccccc12	2	20	4	15	-5	-6
Cc1cc(C)c2cc(C(c3nnnn3C3CCCCC3)N3CCCc4ccccc43)c(=O)[nH]c2c1 (stereo unspecified)	/	8	/	71*	/	/
CCCCNc1nc(N)nc(-c2cc(Cl)ccc2O)n1	3	9	0	64*	-71	-12
Cc1cc(-c2ccccc2)nc(Oc2cccc(C(F)(F)F)c2)c1S(C)(=O)=O	1	11	1	46	2	-32
O=C(c1ccco1)N(Cc1ccco1)c1nc(-c2ccccc2)cs1	/	10	/	78*	/	/
Cc1cccnc1Nc1nc(-c2ccccc2)cs1	-3	22	7	2	-136	/
CCOC(=O)c1sc(-c2ccc(OC)cc2)cc1NC(C)=O	/	40*	2	13	-13	-41
Cc1cc(C)c2c(SCc3ccc(Cl)cc3Cl)nc(N)nc2n1	/	47*	/	-1	/	/
COc1ccc(CNC(=O)CN2C(=O)COc3ccc(C)cc32)cc1	/	14	/	-3	/	/
CC1(C)CC(=O)C(/C=N/n2cnc3ccccc3c2=O)=C(O)C1	-1	5	-1	-4	-15	79*
C=CCn1c(=S)[nH]c2scc(-c3cccs3)c2c1=O	/	63*	/	-20	-35	-17
N#Cc1c(-c2ccccc2)nc(SCC(=O)Nc2ccccc2)[nH]c1=O	11	28	3	33	-12	-15
CCc1nnc(NS(=O)(=O)c2ccc(NC(=S)NC(=O)/C=C/c3ccc(C(C)C)cc3)cc2)s1	0	3	-2	-17	22	-14
COc1cc2c(cc1O)[C@@H](c1cc(O)c(O)c(OC)c1)[C@](O)(C(=O)O)[C@@H](CO)[C@@H]2O	/	54*	/	7	/	/
O=C(c1ccc2c(c1)OCO2)N1CCC(O)(c2ccccn2)CC1	/	/	/	-40	/	/
COc1ccccc1C1(O)CCCN(C(=O)COc2ccc3nsnc3c2)C1 (stereo unspecified)	/	55*	/	-60	/	/
O=C(C1CCCO1)N1CCCC(n2nc(-c3cccs3)ccc2=O)C1 (stereo unspecified)	/	/	/	-10	/	/
C[C@@H](Cn1nnc2ccccc21)NC(=O)c1cccnc1	/	10	/	-26	/	/
CN(C)CCN1C(=O)CC[C@@]2(C)C1=CC[C@H]1[C@H]2CC[C@@]2(C)[C@H]1CC[C@]2(C)O	/	50*	/	6	/	/
Cc1cccc2cc(C(c3nnnn3Cc3ccc(F)cc3)N3CCCCCC3)c(=O)[nH]c12 (stereo unspecified)	/	22	/	67*	/	/
O=C(N/N=C/c1cn(-c2cccs2)nc1-c1ccccc1)c1ccc(O)cc1	-2	42*	6	-38	-41	-19
CCOC(=O)C1=C(C)NC(=O)NC1c1ccoc1 (stereo unspecified)	1	11	-7	6	26	-13
O=C(Nc1ccc(S(=O)(=O)N2CCCC2)cc1)c1cnccn1	0	7	2	-26	-9	-23
Cc1ccc(S(=O)(=O)Nc2nc3ccccc3nc2NCc2ccco2)cc1	6	18	-1	9	-74	-3
Cc1cn(C(=O)c2ccccc2)c(=S)n1-c1ccc(Br)cc1	0	5	-2	65*	-27	4
NC(=O)CNc1n[nH]c(=S)[nH]c1=O	2	9	7	19	4	-1
NC(=O)c1c(NC(=O)c2cc3ccccc3o2)sc2c1CCC2	-16	42*	7	-11	-200	-11
CC(NC(=O)/C(C#N)=C/c1ccc(Cl)c([N+](=O)[O-])c1)c1ccccc1 (stereo unspecified)	1	69*	1	-15	/	-18
O=C(NCc1ccco1)c1cc(-c2ccccc2Cl)on1	/	16	/	-56	/	/
